Holding throughout (type): physicochemical
Series [1] is described as follows: Evaluated for ionization constant (pKa4) by titrations performed in the presence of EtOH and at a dielectric constant of 63. The settings on record: EtOH cosolvent; read-out: pKa4. The method in brief:
(§1)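 pH-metric titration in mixed water/cosolvent media (MeOH or EtOH, depending on the ligand) at several cosolvent proportions, each proportion setting the dielectric constant. Electrode calibrated with pH 7.00 phosphate buffer and standardized after a blank titration by a nonlinear semiempirical fit. Readings were converted to pcH to give concentration-scale constants.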

The nature of series [2]: Evaluated for ionization constant (pKa2) by titrations performed in the presence of EtOH and at a dielectric constant of 57. To be noted: EtOH cosolvent, dielectric constant 57; read-out: pKa2. The gist of the method: as §1
Series [3] can be described thus: Evaluated for ionization constant (pKa4) by titrations performed in the presence of EtOH and at a dielectric constant of 52. The settings on record: EtOH cosolvent; read-out: pKa4. The gist of the method: as §1
Series [4] is described as follows: Partition coefficient (logP). The settings on record: octanol/water. The gist of the method:
(§2)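 Free-ligand partition coefficients are measured by the pH-metric technique. This uses two linked titrations: a normal aqueous titration, then a two-phase titration in the presence of the partition solvent.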

Series [5] in a line: Evaluated for ionization constant (pKa4) by titrations performed in the presence of EtOH and at a dielectric constant of 57. To be noted: EtOH cosolvent; read-out: pKa4. The method in brief:
as §1

Series [6] is described as follows: Evaluated for ionization constant (pKa2) by titrations performed using method of Yasuda and Shedlovsky. To be noted: read-out: pKa2. The method in brief: (§3)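 Aqueous constants were extrapolated by the Yasuda–Shedlovsky method from pH-metric titrations run at several MeOH or EtOH cosolvent levels. Electrode calibrated with pH 7.00 phosphate buffer and standardized after a blank titration. Values are expressed on the pcH (-log[H+]) concentration scale.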

Series [7] can be described thus: Partition coefficient (logP) (cyclohexane). The method in brief: as §2
A short description of series [8]: Evaluated for ionization constant (pKa4) by titrations performed using the method of Yasuda and Shedlovsky. The settings on record: read-out: pKa4. The gist of the method:
(§4)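 Potentiometric pH titration. The electrode is calibrated with pH 7.00 phosphate buffer. A blank titration before each set standardizes the electrode by a nonlinear semiempirical equation, and readings are converted to the concentration scale pcH = −log[H+]. Runs use varying amounts of MeOH or EtOH cosolvent, and aqueous pKa values are extrapolated by the Yasuda–Shedlovsky method. Low pKa values (pH < 2) are determined by spectrophotometric titration.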

Series [9] can be described thus: Evaluated for ionization constant (pKa2) by titrations performed in the presence of EtOH and at a dielectric constant of 52. The settings on record: EtOH cosolvent, dielectric constant 52; read-out: pKa2. The method in brief: as §1
Series [10] in a line: Evaluated for ionization constant (pKa3) by titrations performed using the method of Yasuda and Shedlovsky. The settings on record: read-out: pKa3. The method in brief:
as §3

A short description of series [11]: Partition coefficient (logP) (chloroform). The gist of the method:
as §2

The nature of series [12]: Evaluated for ionization constant (pKa1) by titrations performed using method of Yasuda and Shedlovsky. To be noted: read-out: pKa1. The gist of the method:
as §3

A short description of series [13]: Evaluated for ionization constant (pKa3) by titrations performed in the presence of EtOH and at a dielectric constant of 52. To be noted: EtOH cosolvent; read-out: pKa3. The gist of the method:
as §1

A short description of series [14]: Evaluated for ionization constant (pKa3) by titrations performed in the presence of EtOH and at a dielectric constant of 63. To be noted: EtOH cosolvent; read-out: pKa3. The method in brief: as §1
A short description of series [15]: Evaluated for ionization constant (pKa3) by titrations performed in the presence of EtOH and at a dielectric constant of 57. To be noted: EtOH cosolvent; read-out: pKa3. The method in brief: as §1
The nature of series [16]: Evaluated for ionization constant (pKa4) by titrations performed in the presence of MeOH at a dielectric constant of 49. To be noted: MeOH cosolvent; read-out: pKa4. The gist of the method: as §1
Series [17] is described as follows: Evaluated for ionization constant (pKa6) by titrations performed in the presence of MeOH at a dielectric constant of 62. To be noted: MeOH cosolvent, dielectric constant 62; read-out: pKa6. The gist of the method:
as §4

The nature of series [18]: Evaluated for ionization constant (pKa3) by titrations performed in the presence of MeOH at a dielectric constant of 49. To be noted: MeOH cosolvent; read-out: pKa3. The gist of the method:
as §1

A short description of series [19]: Evaluated for ionization constant (pKa3) by titrations performed in the absence of a cosolvent and at a dielectric constant of 78. The settings on record: no cosolvent; read-out: pKa3.
The nature of series [20]: Evaluated for ionization constant (pKa2) by titrations performed in the absence of cosolvent and at a dielectric constant of 78. The settings on record: no cosolvent, dielectric constant 78; read-out: pKa2.
Series [21] can be described thus: Evaluated for ionization constant (pKa6) by titrations performed in the presence of MeOH at a dielectric constant of 49. To be noted: MeOH cosolvent, dielectric constant 49; read-out: pKa6. The method in brief: as §4
Series [22] can be described thus: Evaluated for ionization constant (pKa5) by titrations performed in the presence of MeOH at a dielectric constant of 56. To be noted: MeOH cosolvent; read-out: pKa5. The method in brief:
as §4

Series [23] in a line: Evaluated for ionization constant (pKa3) by titrations performed in the presence of MeOH at a dielectric constant of 62. The settings on record: MeOH cosolvent; read-out: pKa3. The method in brief:
as §1

A short description of series [24]: Evaluated for ionization constant (pKa5) by titrations performed using the method of Yasuda and Shedlovsky. The settings on record: read-out: pKa5. The gist of the method: as §4
Series [25] is described as follows: Evaluated for ionization constant-1 (pKa1) by titrations performed in absence of a cosolvent at a dielectric constant of 78. The settings on record: no cosolvent, dielectric constant 78; read-out: pKa1. The gist of the method: as §4
Series [26] can be described thus: Evaluated for ionization constant (pKa4) by titrations performed in the presence of MeOH at a dielectric constant of 56. The settings on record: MeOH cosolvent, dielectric constant 56; read-out: pKa4. The gist of the method: as §1
The nature of series [27]: Evaluated for ionization constant (pKa3) by titrations performed in the presence of MeOH at a dielectric constant of 56. The settings on record: MeOH cosolvent; read-out: pKa3. The method in brief: as §1
Series [28] can be described thus: Evaluated for ionization constant (pKa4) by titrations performed in the absence of a cosolvent and at a dielectric constant of 78. To be noted: no cosolvent; read-out: pKa4.
Series [29] in a line: Evaluated for ionization constant (pKa5) by titrations performed in the presence of MeOH at a dielectric constant of 62. To be noted: MeOH cosolvent; read-out: pKa5. The method in brief:
as §4

Series [30] is described as follows: Evaluated for ionization constant (pKa4) by titrations performed in the presence of MeOH at a dielectric constant of 62. To be noted: MeOH cosolvent; read-out: pKa4. The gist of the method:
as §1

A short description of series [31]: Evaluated for ionization constant (pKa6) by titrations performed using the method of Yasuda and Shedlovsky. The settings on record: read-out: pKa6. The method in brief:
as §4

A short description of series [32]: Evaluated for ionization constant (pKa5) by titrations performed in the presence of MeOH at a dielectric constant of 49. To be noted: MeOH cosolvent; read-out: pKa5. The gist of the method:
as §4

Series [33] is described as follows: Evaluated for ionization constant (pKa2) by titrations performed in the presence of MeOH at a dielectric constant of 56. The settings on record: MeOH cosolvent, dielectric constant 56; read-out: pKa2. The gist of the method:
as §1

Series [34] in a line: Evaluated for ionization constant (pKa6) by titrations performed in the presence of MeOH at a dielectric constant of 56. The settings on record: MeOH cosolvent, dielectric constant 56; read-out: pKa6. The method in brief: as §4

Some results are limits rather than exact numbers.

With `CCOC(=O)CN(CCN(CC(=O)OCC)Cc1ccccc1O)Cc1ccccc1O`, the pKa in series [1] turned out to be 1.42; in [2] it was 11.6; in [3], 1.05; in series [5], 1.21; in series [6], 10.9; in series [8], 1.8. The pKa in series [9] was determined as 11.8; in [10] it was 5.7; in [12] it was 12.2; in series [13] it was 5.09; in [14], 5.45; in series [15] it was 5.25. The logP amounted to 3.35 in series [4], 3.22 in series [7] and 3.35 in [11].
For the molecule `O=C(O)CN(CCN(CC(=O)O)Cc1ccccc1O)Cc1ccccc1O`, the pKa in series [16] was 4.71; in [17], 1.05; in [18] it was 8.37; in [19] it was 8.34; in [20], 11.1; in [21] it was 1.18. Moreover, the pKa in series [22] was 2.34; in series [23], 8.36; in series [24], 1.62; in series [25] it was 12.9; in [8] it was 4.58; in series [26], 4.57. Besides, the pKa in [27] came to 8.36; in series [28] it was 4.61; in series [10], 8.36; in [29], 2.25; in [30], 4.58; in series [31], 0.92. The pKa in series [32] came to 2.72; in [33], 12.5; in series [34], 1.11. For the same molecule, the logP in series [4] was 0.16; in [7], < -2; in series [11], < -2.

(Values after ChEMBL document CHEMBL1133005, “Improving the oral bioavailability of the iron chelator HBED by breaking the symmetry of the intramolecular H-bond network” (J Med Chem, 2000).)
